The source made the active and inactive calls. The rule behind the calls is not given here.
Experiments:
Salmonella typhimurium = test: Mutagenic activity in Salmonella Typhimurium TA100 by Ames assay; assay type: toxicity, organism-based; details: salmonella enterica subsp. enterica serovar typhimurium
[1] = Cytotoxicity against human KHYG-1 cells assessed as cell viability upto 20 uM after 24 hrs by trypan blue exclusion assay; assay type: cell-based; details: read-out: Activity
Method in brief: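 KHYG-1 cells at 4 × 10^5 cells/ml in RPMI + 0.1% BSA, compound up to 20 µM added for 20 min at RT. RPMI 0.1% BSA added in place of targets, 4 h at 37 °C, then washed ×3 and held 18 to 24 h at 37 °C in complete medium. Trypan blue read: clear cells as percent of total. DMSO vehicle control.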

[2] = molecular target: T1, Perforin-1 (Homo sapiens) (UniProt P14222); test: Inhibition of human KHYG-1 NK cells delivered perforin-mediated death of human K562 cells upto 20 uM preincubated for 20 mins with KHYG-1 cells measured after 30 mins by 51Cr release assay; assay type: cell-based; details: in the assay text read “measured after 4 hrs” for “measured after 30 mins”
T1 sequence (whole entry): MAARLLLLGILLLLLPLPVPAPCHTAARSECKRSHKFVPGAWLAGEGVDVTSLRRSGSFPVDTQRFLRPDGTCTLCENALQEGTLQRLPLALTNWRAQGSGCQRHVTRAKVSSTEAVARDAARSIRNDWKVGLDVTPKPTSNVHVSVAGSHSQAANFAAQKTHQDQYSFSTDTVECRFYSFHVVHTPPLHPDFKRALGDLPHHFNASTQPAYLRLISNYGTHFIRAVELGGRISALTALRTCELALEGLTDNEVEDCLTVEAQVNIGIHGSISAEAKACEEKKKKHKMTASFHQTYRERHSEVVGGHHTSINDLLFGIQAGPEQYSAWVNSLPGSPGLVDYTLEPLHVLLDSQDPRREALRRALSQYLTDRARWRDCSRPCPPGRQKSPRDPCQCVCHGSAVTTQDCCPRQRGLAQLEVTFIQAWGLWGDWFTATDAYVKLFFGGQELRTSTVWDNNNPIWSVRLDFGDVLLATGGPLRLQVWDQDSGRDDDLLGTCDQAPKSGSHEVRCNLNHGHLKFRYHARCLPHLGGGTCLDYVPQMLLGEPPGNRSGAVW
Method in brief: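 KHYG-1 NK cells (4 × 10^5/ml, RPMI + 0.1% BSA) given inhibitor up to 20 µM, 20 min at RT. K562 targets labeled with 75 µCi 51Cr for 90 min at 37 °C, added at effector:target 2:1, 4 h at 37 °C. % specific lysis from experimental, spontaneous and maximum release. Mean of triplicates ± SEM; inhibition relative to untreated control, DMSO vehicle control.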

[3] = molecular target: T2, Tumor necrosis factor ligand superfamily member 6 (Homo sapiens) (UniProt P48023); test: Inhibition of Fas ligand-mediated death of human Jurkat T cells upto 20 uM after 30 mins by 51Cr release assay; assay type: cell-based
T2 sequence (whole entry): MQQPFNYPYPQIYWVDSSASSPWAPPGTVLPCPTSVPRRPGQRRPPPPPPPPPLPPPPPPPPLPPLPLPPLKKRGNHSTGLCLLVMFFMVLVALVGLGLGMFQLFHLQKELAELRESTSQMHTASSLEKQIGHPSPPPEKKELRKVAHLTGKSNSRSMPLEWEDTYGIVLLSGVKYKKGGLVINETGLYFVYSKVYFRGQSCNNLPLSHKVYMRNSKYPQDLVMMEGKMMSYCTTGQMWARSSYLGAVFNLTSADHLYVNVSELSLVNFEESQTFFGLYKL
Method in brief: (§1)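 Fifty thousand 51Cr-labeled Jurkat cells preincubated with 20 µM final inhibitor for 30 min at 37 °C. Anti-Fas agonistic mAb CH11 or recombinant TRAIL, each at 250 ng/mL final, in RPMI with 1% BSA for 2 h. Controls were DMSO diluent and a non-inhibitor at the same concentration; SDS gave maximum release. Supernatant 51Cr γ-counted, triplicates, mean ± SEM.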

[4] = molecular target: Tumor necrosis factor ligand superfamily member 10 (Homo sapiens) (UniProt P50591); test: Inhibition of recombinant TRAIL-mediated death of human Jurkat T cells upto 20 uM after 30 mins by 51Cr release assay; assay type: cell-based; method in brief: as §1
[5] = molecular target: Pneumolysin (Streptococcus pneumoniae serotype 4 (strain ATCC BAA-334 / TIGR4)) (UniProt P0C2J9); test: Inhibition of Streptococcus pneumoniae pneumolysin-mediated lysis of sheep red blood cells
Method in brief: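 Single-point test at 20 µM compound, using the perforin/SRBC turbidity format with pneumolysin in place of perforin. Compound in DMSO is preincubated with the lytic protein for at least 30 min. Sheep red blood cells in RBC buffer are then added, and absorbance at 650 nm is read at 0 min and after 15 min at 37 °C. Matching DMSO serves as negative control.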

[6] = molecular target: T1, Perforin-1 (Homo sapiens); test: Inhibition of human CD3-CD56+ NK cell delivered perforin-mediated death of human K562 cells upto 20 uM preincubated for 30 mins with human CD3-CD56+ NK cell measured after 4 hrs by 51Cr release assay; assay type: cell-based
Method in brief: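 Human CD3-CD56+ NK cells taken from donor buffy coats by Ficoll then negative MACS selection. Used same day or after up to 3 days in 100 U/mL IL-2. Up to 2 × 10^5 NK cells with inhibitor, DMSO or medium in RPMI 0.1% BSA, 30 min at RT. 1 × 10^4 51Cr-labeled K562 added, 4 h at 37 °C, % specific lysis, triplicates.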

Pneumolysin (Streptococcus pneumoniae serotype 4 (strain ATCC BAA-334 / TIGR4)), sequence (P0C2J9 whole entry): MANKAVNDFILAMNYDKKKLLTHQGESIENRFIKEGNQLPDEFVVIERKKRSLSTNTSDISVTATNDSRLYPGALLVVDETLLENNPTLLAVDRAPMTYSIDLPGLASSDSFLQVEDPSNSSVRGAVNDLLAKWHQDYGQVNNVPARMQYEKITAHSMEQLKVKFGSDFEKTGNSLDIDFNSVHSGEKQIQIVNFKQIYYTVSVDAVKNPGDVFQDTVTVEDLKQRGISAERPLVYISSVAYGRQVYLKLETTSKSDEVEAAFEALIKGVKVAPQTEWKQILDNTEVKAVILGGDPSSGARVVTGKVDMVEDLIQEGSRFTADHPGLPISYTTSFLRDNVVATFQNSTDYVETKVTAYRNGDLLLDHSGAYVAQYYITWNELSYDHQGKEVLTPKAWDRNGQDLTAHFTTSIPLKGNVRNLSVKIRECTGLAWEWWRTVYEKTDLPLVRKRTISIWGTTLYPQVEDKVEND
Tumor necrosis factor ligand superfamily member 10 (Homo sapiens), sequence (P50591 whole entry): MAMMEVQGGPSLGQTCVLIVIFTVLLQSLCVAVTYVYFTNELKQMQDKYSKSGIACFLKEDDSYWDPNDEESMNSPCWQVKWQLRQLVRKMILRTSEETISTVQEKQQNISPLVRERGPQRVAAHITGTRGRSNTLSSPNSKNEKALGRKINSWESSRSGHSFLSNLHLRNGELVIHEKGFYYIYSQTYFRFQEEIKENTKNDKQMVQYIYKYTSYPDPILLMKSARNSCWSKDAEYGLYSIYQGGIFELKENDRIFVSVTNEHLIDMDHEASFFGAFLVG

| Compound | Activity (Salmonella typhimurium) | viability at 24 h [1] | inhibition [2] | also measured |
| --- | --- | --- | --- | --- |
| Cc1cc2c(c(=S)[nH]1)C(=O)O/C2=C\c1ccc[nH]1 | Not Active |  |  |  |
| Cc1cc2c(c(=S)[nH]1)C(=O)O/C2=C\c1cc2ccccc2[nH]1 |  | 0% | 95% |  |
| Cc1cc2c(c(=S)[nH]1)C(=O)O/C2=C\c1ccc(-c2ccccc2)s1 |  | 0% | 100% |  |
| Cc1cc2c(c(=S)[nH]1)C(=O)O/C2=C\c1ccco1 | Active |  |  |  |
| Cc1cc2c(c(=S)[nH]1)C(=O)O/C2=C\c1ccc(C)o1 | Active | 72% | 50% | Activity [3]: inactive; Activity [4]: inactive; Activity [5]: inactive; inhibition [6]: > 70% |
| Cc1cc2c(c(=S)[nH]1)C(=O)O/C2=C\c1csc2ccccc12 | Not Active | 88% | 63% |  |
| Cc1cc2c(c(=O)[nH]1)C(=O)O/C2=C\c1cc2ccccc2s1 |  | 100% | 65% |  |
| COc1ccc2oc(/C=C3\OC(=O)c4c3cc(C)[nH]c4=S)cc2c1 |  | 0% | 100% |  |
| Cc1cc2c(c(=S)[nH]1)C(=O)O/C2=C\c1cccs1 | Not Active |  |  |  |

— ChEMBL document CHEMBL1140224, “Dihydrofuro[3,4-c]pyridinones as inhibitors of the cytolytic effects of the pore-forming glycoprotein perforin” (J Med Chem, 2008)
